From ChEMBL document CHEMBL5661979, “Pharmacological inhibition of BMK1 suppresses tumor growth through promyelocytic leukemia protein” (Cancer Cell, 2010)

Legend:
[1] = molecular target: Mitogen-activated protein kinase kinase kinase 11 (Homo sapiens, UniProt Q16584); assay: Inhibition of MLK3 in human HeLa cells lysate pre incubated for 15 mins followed by ATP acyl phosphate probe addition and measured after 10 mins by LC-MS/MS analysis; assay type: subcellular
[2] = molecular target: Serine/threonine-protein kinase SMG1 (Homo sapiens, UniProt Q96Q15); assay: Inhibition of SMG1 in human HeLa cells lysate pre incubated for 15 mins followed by ATP acyl phosphate probe addition and measured after 10 mins by LC-MS/MS analysis; assay type: subcellular
[3] = molecular target: Phosphatidylinositol 3-kinase catalytic subunit type 3 (Homo sapiens, UniProt Q8NEB9); assay: Inhibition of PIK3C3 in human HeLa cells lysate pre incubated for 15 mins followed by ATP acyl phosphate probe addition and measured after 10 mins by LC-MS/MS analysis; assay type: subcellular
Activated CDC42 kinase 1 = Activated CDC42 kinase 1 (Homo sapiens, UniProt Q07912); assay: Inhibition of ACK1 in human HeLa cells lysate pre incubated for 15 mins followed by ADP acyl phosphate probe addition and measured after 10 mins by LC-MS/MS analysis; assay type: subcellular
Activated CDC42 kinase 1, sequence (Q07912 whole entry, the tested form may be a part): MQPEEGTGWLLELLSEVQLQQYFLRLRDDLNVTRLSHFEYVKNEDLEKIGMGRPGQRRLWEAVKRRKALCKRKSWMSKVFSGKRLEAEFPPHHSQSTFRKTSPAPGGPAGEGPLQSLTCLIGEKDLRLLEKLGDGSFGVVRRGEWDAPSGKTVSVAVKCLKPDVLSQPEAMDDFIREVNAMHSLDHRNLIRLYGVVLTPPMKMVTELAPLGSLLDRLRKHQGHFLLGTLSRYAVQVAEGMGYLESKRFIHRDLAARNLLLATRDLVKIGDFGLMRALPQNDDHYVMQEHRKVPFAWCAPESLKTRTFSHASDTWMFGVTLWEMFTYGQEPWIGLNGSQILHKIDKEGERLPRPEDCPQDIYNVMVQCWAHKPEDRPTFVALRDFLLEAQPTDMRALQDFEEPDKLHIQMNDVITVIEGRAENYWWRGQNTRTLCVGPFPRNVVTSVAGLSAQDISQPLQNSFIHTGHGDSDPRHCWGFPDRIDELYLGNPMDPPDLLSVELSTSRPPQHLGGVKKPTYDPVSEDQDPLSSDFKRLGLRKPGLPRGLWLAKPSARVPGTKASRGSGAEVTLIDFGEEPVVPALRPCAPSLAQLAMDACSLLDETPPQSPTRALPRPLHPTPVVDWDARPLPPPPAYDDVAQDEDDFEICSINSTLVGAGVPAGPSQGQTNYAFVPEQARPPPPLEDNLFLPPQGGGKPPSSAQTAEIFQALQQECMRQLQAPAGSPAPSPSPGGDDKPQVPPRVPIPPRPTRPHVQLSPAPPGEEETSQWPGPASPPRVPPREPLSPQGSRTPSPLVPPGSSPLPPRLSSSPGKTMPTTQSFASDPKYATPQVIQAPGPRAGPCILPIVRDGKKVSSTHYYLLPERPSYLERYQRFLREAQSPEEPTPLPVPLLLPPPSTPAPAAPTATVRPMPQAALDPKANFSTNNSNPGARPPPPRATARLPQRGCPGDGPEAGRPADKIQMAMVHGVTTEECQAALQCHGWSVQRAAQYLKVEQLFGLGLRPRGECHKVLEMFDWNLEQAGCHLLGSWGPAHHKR
Outline: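 HeLa cell lysate (5 mg/mL total protein) preincubated 15 min with inhibitor at 50, 10, 2, 0.8 and 0 μM, then ATP or ADP acylphosphate probe added (5 μM final) for 10 min. Reaction stopped with urea, then targeted LC-MS/MS. Up to four fragment ions per kinase peptide-probe conjugate were used. % inhibition was taken versus untreated lysate. Run in duplicate.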

[4] = molecular target: Serine/threonine-protein kinase 3/4 (Homo sapiens, UniProt Q13043+Q13188); assay: Inhibition of MST1/2 in human HeLa cells lysate pre incubated for 15 mins followed by ADP acyl phosphate probe addition and measured after 10 mins by LC-MS/MS analysis; assay type: subcellular
[5] = molecular target: Cyclin-dependent kinase 13 (Homo sapiens, UniProt Q14004); assay: Inhibition of CHED in human HeLa cells lysate at 50 uM pre incubated for 15 mins followed by ADP acyl phosphate probe addition and measured after 10 mins by LC-MS/MS analysis relative to control; assay type: subcellular; details: time 25.0 min
Outline: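 KiNativ profiling in HeLa lysate (5 mg/mL total protein). Lysate incubated 15 min with inhibitor at 50, 10, 2, 0.8 or 0 μM. ATP or ADP acylphosphate probe then added (5 μM final) and reacted 10 min. Reaction stopped with urea and analysed by targeted MS, using up to four fragment ions per kinase peptide-probe conjugate. % inhibition taken against untreated lysate. Run in duplicate.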

[6] = Inhibition of MST4/YSK1 in human HeLa cells lysate at 10 uM pre incubated for 15 mins followed by ADP acyl phosphate probe addition and measured after 10 mins by LC-MS/MS analysis relative to control; details: 25 min, condition cancer
[7] = molecular target: Ribosomal protein S6 kinase alpha-5 (Homo sapiens, UniProt O75582); assay: Inhibition of MSK1 domain 1 K1 site in human HeLa cells lysate at 10 uM pre incubated for 15 mins followed by ADP acyl phosphate probe addition and measured after 10 mins by LC-MS/MS analysis relative to control; assay type: subcellular; details: time 25.0 min
Ribosomal protein S6 kinase alpha-5, sequence (O75582 whole entry, looked up, the tested form may be a part): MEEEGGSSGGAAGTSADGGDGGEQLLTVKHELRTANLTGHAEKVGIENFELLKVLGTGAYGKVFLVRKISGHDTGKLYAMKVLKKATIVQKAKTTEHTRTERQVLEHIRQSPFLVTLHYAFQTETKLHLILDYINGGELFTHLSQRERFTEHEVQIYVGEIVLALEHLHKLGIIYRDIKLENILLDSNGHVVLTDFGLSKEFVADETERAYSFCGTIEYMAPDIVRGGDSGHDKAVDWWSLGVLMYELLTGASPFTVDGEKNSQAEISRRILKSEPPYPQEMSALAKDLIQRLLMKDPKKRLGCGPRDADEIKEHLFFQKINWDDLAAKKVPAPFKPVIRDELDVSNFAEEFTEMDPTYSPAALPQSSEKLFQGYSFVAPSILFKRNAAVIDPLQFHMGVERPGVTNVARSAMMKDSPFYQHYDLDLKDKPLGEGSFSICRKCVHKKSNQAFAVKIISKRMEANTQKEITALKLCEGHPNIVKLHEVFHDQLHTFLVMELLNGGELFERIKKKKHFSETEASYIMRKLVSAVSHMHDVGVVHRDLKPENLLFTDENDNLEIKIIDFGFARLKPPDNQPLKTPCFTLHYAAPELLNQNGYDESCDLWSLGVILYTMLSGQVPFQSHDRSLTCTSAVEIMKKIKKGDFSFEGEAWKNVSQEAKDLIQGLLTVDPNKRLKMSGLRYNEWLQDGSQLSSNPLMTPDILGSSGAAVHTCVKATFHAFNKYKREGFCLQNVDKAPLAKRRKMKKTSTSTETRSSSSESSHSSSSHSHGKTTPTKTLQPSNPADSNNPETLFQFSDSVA

[8] = Inhibition of HGK/MINK/TNIK in human HeLa cells lysate at 10 uM pre incubated for 15 mins followed by ADP acyl phosphate probe addition and measured after 10 mins by LC-MS/MS analysis relative to control; details: 25 min, condition cancer
[9] = molecular target: T1, Phosphatidylinositol 5-phosphate 4-kinase type-2 alpha (Homo sapiens) (UniProt P48426); assay: Inhibition of PIP5K2A LIP1 site in human HeLa cells lysate at 2 uM pre incubated for 15 mins followed by ADP acyl phosphate probe addition and measured after 10 mins by LC-MS/MS analysis relative to control; assay type: subcellular; details: time 25.0 min
T1 sequence (whole entry): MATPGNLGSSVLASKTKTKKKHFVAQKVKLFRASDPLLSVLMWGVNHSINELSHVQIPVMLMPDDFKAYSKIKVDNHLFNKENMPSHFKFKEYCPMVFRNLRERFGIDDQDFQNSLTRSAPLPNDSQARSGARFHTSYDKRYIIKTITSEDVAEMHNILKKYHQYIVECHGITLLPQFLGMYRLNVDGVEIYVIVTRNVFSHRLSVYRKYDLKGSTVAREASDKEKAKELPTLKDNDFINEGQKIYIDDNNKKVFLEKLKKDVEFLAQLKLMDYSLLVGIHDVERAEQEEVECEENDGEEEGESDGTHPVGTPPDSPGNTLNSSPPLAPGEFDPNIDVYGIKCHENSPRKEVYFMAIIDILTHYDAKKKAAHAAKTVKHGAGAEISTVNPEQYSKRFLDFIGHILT

Wee1-like protein kinase = Wee1-like protein kinase (Homo sapiens, UniProt P30291); assay: Inhibition of Wee1 in human HeLa cells lysate at 50 uM pre incubated for 15 mins followed by ATP acyl phosphate probe addition and measured after 10 mins by LC-MS/MS analysis relative to control; assay type: subcellular; details: time 25.0 min
[10] = molecular target: Ribosomal protein S6 kinase beta-2 (Homo sapiens, UniProt Q9UBS0); assay: Inhibition of P70S6KB in human HeLa cells lysate at 50 uM pre incubated for 15 mins followed by ATP acyl phosphate probe addition and measured after 10 mins by LC-MS/MS analysis relative to control; assay type: subcellular; details: time 25.0 min
[11] = molecular target: Tyrosine-protein kinase CSK (Homo sapiens, UniProt P41240); assay: Inhibition of CSK in human HeLa cells lysate at 50 uM pre incubated for 15 mins followed by ATP acyl phosphate probe addition and measured after 10 mins by LC-MS/MS analysis relative to control; assay type: subcellular; details: time 25.0 min
[12] = molecular target: Microtubule-associated serine/threonine-protein kinase 3 (Homo sapiens, UniProt O60307); assay: Inhibition of MAST3 in human HeLa cells lysate at 50 uM pre incubated for 15 mins followed by ATP acyl phosphate probe addition and measured after 10 mins by LC-MS/MS analysis relative to control; assay type: subcellular; details: time 25.0 min
[13] = molecular target: Glycogen synthase kinase-3 beta (Homo sapiens, UniProt P49841); assay: Inhibition of GSK3B isoform 2 in human HeLa cells lysate at 10 uM pre incubated for 15 mins followed by ATP acyl phosphate probe addition and measured after 10 mins by LC-MS/MS analysis relative to control; assay type: subcellular; details: time 25.0 min
Glycogen synthase kinase-3 beta, sequence (P49841 whole entry, looked up, canonical isoform): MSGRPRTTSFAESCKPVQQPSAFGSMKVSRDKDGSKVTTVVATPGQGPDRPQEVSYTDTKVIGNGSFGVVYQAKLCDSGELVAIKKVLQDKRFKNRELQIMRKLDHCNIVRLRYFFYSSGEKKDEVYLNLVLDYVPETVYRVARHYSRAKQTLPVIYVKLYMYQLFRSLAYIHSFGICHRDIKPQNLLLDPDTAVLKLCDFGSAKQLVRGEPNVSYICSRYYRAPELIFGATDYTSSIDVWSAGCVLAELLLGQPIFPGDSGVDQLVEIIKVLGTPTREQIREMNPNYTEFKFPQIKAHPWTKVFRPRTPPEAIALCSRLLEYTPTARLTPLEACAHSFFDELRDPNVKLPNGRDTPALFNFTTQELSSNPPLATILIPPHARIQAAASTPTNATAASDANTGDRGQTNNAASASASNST

[14] = molecular target: Protein kinase C theta type (Homo sapiens, UniProt Q04759); assay: Inhibition of PKCtheta in human HeLa cells lysate at 10 uM pre incubated for 15 mins followed by ATP acyl phosphate probe addition and measured after 10 mins by LC-MS/MS analysis relative to control; assay type: subcellular; details: time 25.0 min
Protein kinase C theta type, sequence (Q04759 whole entry, looked up): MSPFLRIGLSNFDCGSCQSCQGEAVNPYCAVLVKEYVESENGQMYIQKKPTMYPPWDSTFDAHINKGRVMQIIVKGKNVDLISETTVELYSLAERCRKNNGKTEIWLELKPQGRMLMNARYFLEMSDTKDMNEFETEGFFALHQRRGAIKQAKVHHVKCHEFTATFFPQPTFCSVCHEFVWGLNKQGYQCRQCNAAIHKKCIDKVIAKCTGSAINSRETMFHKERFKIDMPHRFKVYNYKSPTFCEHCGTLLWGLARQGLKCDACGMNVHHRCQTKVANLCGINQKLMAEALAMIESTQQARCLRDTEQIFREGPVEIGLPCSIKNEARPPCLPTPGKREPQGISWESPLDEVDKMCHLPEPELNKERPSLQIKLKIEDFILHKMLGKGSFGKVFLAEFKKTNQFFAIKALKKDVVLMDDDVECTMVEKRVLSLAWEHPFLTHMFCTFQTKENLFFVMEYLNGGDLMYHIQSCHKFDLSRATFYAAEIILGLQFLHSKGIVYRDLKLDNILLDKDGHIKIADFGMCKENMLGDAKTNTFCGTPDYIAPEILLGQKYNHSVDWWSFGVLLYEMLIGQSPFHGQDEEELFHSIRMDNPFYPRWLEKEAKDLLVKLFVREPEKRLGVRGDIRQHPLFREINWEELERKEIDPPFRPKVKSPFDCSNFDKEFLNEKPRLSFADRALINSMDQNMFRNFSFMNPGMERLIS

[15] = molecular target: Mitogen-activated protein kinase 14 (Homo sapiens, UniProt Q16539); assay: Inhibition of p38a in human HeLa cells lysate at 2 uM pre incubated for 15 mins followed by ATP acyl phosphate probe addition and measured after 10 mins by LC-MS/MS analysis relative to control; assay type: subcellular; details: time 25.0 min
[16] = molecular target: Serine/threonine-protein kinase Aurora (Homo sapiens, UniProt Q96GD4+Q9UQB9+O14965); assay: Inhibition of AurA/AurB/AurC in human HeLa cells lysate at 2 uM pre incubated for 15 mins followed by ATP acyl phosphate probe addition and measured after 10 mins by LC-MS/MS analysis relative to control; assay type: subcellular; details: time 25.0 min
Serine/threonine-protein kinase Aurora, sequence (O14965 whole entry, looked up, the tested form may be a part): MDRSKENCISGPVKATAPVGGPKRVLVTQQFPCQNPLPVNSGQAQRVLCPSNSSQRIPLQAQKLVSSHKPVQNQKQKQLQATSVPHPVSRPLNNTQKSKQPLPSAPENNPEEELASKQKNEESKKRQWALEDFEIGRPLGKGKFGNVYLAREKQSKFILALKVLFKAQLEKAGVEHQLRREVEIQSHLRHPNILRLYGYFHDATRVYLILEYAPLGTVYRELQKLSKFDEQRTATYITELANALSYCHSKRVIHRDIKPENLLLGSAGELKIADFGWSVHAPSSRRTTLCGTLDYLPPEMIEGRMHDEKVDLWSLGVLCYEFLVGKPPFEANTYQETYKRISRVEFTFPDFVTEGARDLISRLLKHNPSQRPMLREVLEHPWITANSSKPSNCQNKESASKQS
Serine/threonine-protein kinase Aurora, sequence (Q96GD4 whole entry, looked up, the tested form may be a part): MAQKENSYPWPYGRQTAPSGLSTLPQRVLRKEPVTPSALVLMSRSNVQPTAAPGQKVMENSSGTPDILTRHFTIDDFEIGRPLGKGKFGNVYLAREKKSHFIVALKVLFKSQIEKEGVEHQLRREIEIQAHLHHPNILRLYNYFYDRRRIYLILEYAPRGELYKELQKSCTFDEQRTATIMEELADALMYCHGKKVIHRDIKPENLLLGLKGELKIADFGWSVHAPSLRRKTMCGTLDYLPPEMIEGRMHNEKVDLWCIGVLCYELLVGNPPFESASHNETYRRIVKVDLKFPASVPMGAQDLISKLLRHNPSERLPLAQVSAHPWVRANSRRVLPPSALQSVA
Serine/threonine-protein kinase Aurora, sequence (Q9UQB9 whole entry, looked up, the tested form may be a part): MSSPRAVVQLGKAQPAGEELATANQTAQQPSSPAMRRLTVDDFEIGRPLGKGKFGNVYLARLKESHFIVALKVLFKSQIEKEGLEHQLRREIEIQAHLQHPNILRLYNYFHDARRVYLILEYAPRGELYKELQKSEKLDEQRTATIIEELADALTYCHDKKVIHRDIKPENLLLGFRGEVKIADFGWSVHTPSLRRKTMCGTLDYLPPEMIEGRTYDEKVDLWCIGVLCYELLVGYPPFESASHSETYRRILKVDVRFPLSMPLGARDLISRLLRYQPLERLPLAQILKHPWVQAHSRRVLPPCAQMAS
Outline: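 KiNativ-type profiling in HeLa lysate (5 mg/mL total protein). Lysate preincubated 15 min with inhibitor at 50, 10, 2, 0.8 or 0 μM, then ATP or ADP acylphosphate probe added (5 μM final) for 10 min. Reaction stopped with urea and analysed by targeted MS, using up to four fragment ions per kinase peptide-probe conjugate. % inhibition calculated against untreated lysate. Duplicate reactions.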

Mitogen-activated protein kinase kinase kinase 11, sequence (Q16584 whole entry): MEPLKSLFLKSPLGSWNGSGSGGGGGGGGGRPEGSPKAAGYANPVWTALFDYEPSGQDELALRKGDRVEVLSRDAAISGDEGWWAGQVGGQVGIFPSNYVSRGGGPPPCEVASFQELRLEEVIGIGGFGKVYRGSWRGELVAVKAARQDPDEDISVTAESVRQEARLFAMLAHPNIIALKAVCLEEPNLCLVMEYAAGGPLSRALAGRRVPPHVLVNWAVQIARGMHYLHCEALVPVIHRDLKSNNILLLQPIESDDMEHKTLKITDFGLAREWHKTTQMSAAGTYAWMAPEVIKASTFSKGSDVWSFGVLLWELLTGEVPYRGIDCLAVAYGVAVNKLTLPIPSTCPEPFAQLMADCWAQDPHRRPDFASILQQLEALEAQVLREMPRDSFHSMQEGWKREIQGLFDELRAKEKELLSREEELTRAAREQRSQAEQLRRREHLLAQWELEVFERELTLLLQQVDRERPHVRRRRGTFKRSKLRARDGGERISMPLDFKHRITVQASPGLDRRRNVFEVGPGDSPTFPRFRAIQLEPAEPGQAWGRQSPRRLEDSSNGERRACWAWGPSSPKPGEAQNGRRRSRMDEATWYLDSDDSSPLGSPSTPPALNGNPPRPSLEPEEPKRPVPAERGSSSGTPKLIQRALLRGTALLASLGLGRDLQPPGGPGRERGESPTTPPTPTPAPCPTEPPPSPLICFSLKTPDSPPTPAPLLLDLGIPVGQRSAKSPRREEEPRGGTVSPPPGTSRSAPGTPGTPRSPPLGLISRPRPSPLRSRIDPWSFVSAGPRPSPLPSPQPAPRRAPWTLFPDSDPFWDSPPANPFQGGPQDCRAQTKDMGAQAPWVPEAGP

CCOc1cc(N2CCC(O)CC2)ccc1Nc1ncc2c(n1)N(C)c1ccccc1C(=O)N2C
IC50 [1]: > 50 µM
IC50 [2]: > 50 µM
IC50 [3]: > 50 µM
IC50 (Activated CDC42 kinase 1): 18 µM
IC50 [4]: > 50 µM
inhibition [5]: 12%
inhibition at 10 µM [6]: 7.9%
inhibition [7]: 1.8%
inhibition at 10 µM [8]: -25.3%
inhibition [9]: 3.5%
inhibition (Wee1-like protein kinase): 4.1%
inhibition [10]: 3%
inhibition [11]: 0.9%
inhibition [12]: -5.8%
inhibition [13]: -7.8%
inhibition [14]: 12.4%
inhibition [15]: 3.8%
inhibition [16]: -5.8%
